# From PubChem
# RGS4 block = RGS4 inhibitors, primary screen, cell-based, HEK293 M3R inducible RGS4, calcium flux; Regulator of G-protein signaling 4 (Homo sapiens), P49798; Fluo-4 calcium flux; stronger effect = higher value; triggered by carbachol at its EC20; B-score at 10 µM; actives 0.45% (n = 310,000); AID 463165, 2010;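 active = B-score, a plate-corrected calcium signal, over three deviations above library mean, with baseline fluorescence within five deviations of library mean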;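 note: RGS4 expression induced by doxycycline in cells with stable M3 receptor; B-score is computed from the integrated fluorescence ratio over baseline after carbachol; higher B-score means a larger calcium signal and so more RGS4 inhibition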
# Target sequence (P49798 whole entry, looked up): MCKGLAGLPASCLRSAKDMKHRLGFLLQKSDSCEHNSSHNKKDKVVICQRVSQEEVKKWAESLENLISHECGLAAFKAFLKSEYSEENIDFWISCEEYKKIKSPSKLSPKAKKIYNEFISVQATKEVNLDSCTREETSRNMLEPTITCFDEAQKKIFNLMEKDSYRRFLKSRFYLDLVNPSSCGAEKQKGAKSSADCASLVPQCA
# RGS4 act = RGS4 potentiators or activators, primary screen, cell-based, HEK293 M3R inducible RGS4, calcium flux. B-score at 10 µM. actives 0.92% (n = 310,000). carbachol calcium flux Fluo4; stronger effect = lower value;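 active = B-score of the integrated calcium signal more than 4 SD below the library mean, with starting fluorescence not abnormally high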;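 note: negative B-score means reduced calcium response which marks RGS4 activation or potentiation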
#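 Material: M3R-expressing HEK293 line, RGS4 induced by doxycycline | Schedule: Overnight RGS4 induction, 30 min dye load 37 °C, 20 min compound RT | Measured by: Fluo4 fluorescence kinetic imaging of calcium | Read-out: Integrated calcium ratio converted to B score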
# MrgX1 agonist = agonists of human MrgX1 receptor, primary screen, HEK293 cells, Fluo-4 calcium flux; Mas-related G-protein coupled receptor member X1 (Homo sapiens), Q96LB2; Fluo-4 calcium fluorescence, agonist mode; stronger effect = higher value; B-score at 10 µM; actives 0.44% (n = 310,000);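 active = calcium response B-score plate-corrected fluorescence ratio at least 3 library SD, with starting fluorescence B-score inside 5 SD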
# Target sequence (Q96LB2 whole entry, looked up): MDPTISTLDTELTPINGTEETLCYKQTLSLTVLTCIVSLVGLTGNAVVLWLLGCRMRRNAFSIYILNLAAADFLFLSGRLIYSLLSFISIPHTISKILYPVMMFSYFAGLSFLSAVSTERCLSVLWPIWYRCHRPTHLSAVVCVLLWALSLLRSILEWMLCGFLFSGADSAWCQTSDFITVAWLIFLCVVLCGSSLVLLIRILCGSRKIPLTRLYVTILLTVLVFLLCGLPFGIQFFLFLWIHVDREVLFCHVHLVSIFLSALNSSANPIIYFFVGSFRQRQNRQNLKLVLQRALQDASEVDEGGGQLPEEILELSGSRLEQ
#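 Assay system: stable human MrgX1 HEK293 cell line. Quantity: 15,000 cells per well. Schedule: cells plated overnight, dye loaded 0.5 h 37 °C, 0.5 h room temperature. Detection: Fluo-4 NW calcium-flux fluorescence, kinetic read. Read-out basis: peak-minus-minimum fluorescence over baseline, converted to B scores. Control set: positive and negative control wells on each plate.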
# MrgX1 antag = antagonists of human MrgX1 receptor, primary screen, HEK293 cells, Fluo-4 calcium flux. AID 588676, 2011. BAM8-22 antagonism; stronger effect = lower value. Mas-related G-protein coupled receptor member X1 (Homo sapiens), Q96LB2. B-score at 10 µM. actives 1.3% (n = 310,000);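 active = calcium-response B-score plate-corrected more than 3 library SD below zero, starting fluorescence within 5 deviations, no agonist response on first addition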;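 note: peak minus trough fluorescence over baseline after final BAM8-22 challenge near maximal dose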
# MrgX1 allo act = positive allosteric modulators of MrgX1, primary screen, HEK293 cells, Fluo-4 calcium flux; B-score at 10 µM; Mas-related G-protein coupled receptor member X1 (Homo sapiens), Q96LB2; FDSS; stronger effect = higher value; actives 0.63% (n = 310,000); AID 588675, 2011;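 active = plate-corrected calcium response at least 3 library SD above typical, normal starting fluorescence, not activating the receptor alone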;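 note: compound read alongside a low EC10 to EC30 dose of BAM8-22 agonist; peak minus trough fluorescence over baseline measured at the second addition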
# MrgX1 antag conf = MrgX1 receptor antagonists, duplicate retest, confirmation, HEK293 cells, Fluo-4 calcium flux | shares compounds with MrgX1 antag | remaining BAM8-22 calcium response % of control (stronger effect = lower value), % at 10 µM | actives 19% (n = 2,300) | BAM8-22 calcium flux; stronger effect = lower value;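 active = remaining agonist calcium response no higher than 100% minus 3 SD of agonist-only control wells, with starting fluorescence near control levels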;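 note: agonist BAM8-22 given at a near maximal EC90 to ECmax level; peak minus minimum fluorescence divided by baseline after agonist addition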
# HEK293 Ca flux = nonspecific calcium signal in parental HEK293, confirmation, counter-screen for MrgX1 antagonist project, parental HEK293 cells, Fluo-4 calcium flux; shares compounds with MrgX1 antag; fluorescence ratio F(max-min)/F0 at 10 µM; actives 2% (n = 4,000); Fluo-4 calcium fluorescence, FDSS;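 active = duplicate-averaged calcium fluorescence ratio at least three times the standard deviation of buffer wells, a nonspecific response in parental cells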
# HEK293 Ca counter = calcium response in parental HEK293 cells, primary screen, counter-screen for MrgX1 allosteric activator project, cell-based, Fluo-4 calcium flux, duplicate | shares compounds with MrgX1 antag | Fluo-4 fluorescence ratio; stronger effect = higher value | fluorescence ratio F(max-min)/F0 at 10 µM | actives 0.4% (n = 4,000);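 active = calcium fluorescence ratio, averaged over duplicates, at least 3 SD of the buffer-well ratio, meaning a nonspecific response in receptor-free cells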;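 note: untransfected parental HEK293 lacking MrgX1 used as counterscreen for MrgX1 allosteric activators; fluorescence change taken during the second addition on a kinetic imager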
# HEK293 Ca cntr2 = calcium response in parental HEK293 cells, primary screen, counter-screen for MrgX1 agonist project, cell-based, Fluo-4 calcium flux, duplicate, agonist mode. shares compounds with MrgX1 antag. Fluo-4 calcium fluorescence (FDSS); stronger effect = higher value. fluorescence ratio F(max-min)/F0 at 10 µM. actives 8.7% (n = 4,000). AID 624115, 2012;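 active = calcium fluorescence ratio at least three times the spread of buffer wells, meaning a non-specific response in parental cells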
# Hits are given with their value; . = inactive; / = not tested or not shown. This is a sample that favours compounds with a hit; in the whole collection about 3.5% have one here.
SMILES,RGS4 block,RGS4 act,MrgX1 agonist,MrgX1 antag,MrgX1 allo act,MrgX1 antag conf,HEK293 Ca flux,HEK293 Ca counter,HEK293 Ca cntr2
CCCn1c(SCc2ccccn2)nc2c1c(=O)n(C)c(=O)n2C,.,.,.,-7.81,.,.,.,.,.
COc1ccc2oc(C(=O)OCC(=O)NCc3ccccc3OC)c(C)c2c1,.,.,.,-5.1,.,.,.,.,.
COC(=O)C1=C(C)NC(=O)C1(NC(=O)c1cccnc1)C(F)(F)F (centres undefined),.,.,.,.,.,/,/,/,/
O=C(CCC(=O)Nc1cccnc1)Nc1cccnc1,.,.,.,-4.8,.,.,.,.,.
O=C(N/N=C/c1cn(-c2ccccc2)nc1-c1cccnc1)c1ccc(F)cc1,.,.,.,.,.,/,/,/,/
CC1c2[nH]c3ccccc3c2CCN1C(=O)Nc1ccccc1 (centres undefined),.,.,.,-7.5,.,.,.,.,.
Cc1cc2oc(=O)cc(CN3CCN(S(=O)(=O)c4ccc5c(c4)OCCO5)CC3)c2cc1C,.,.,.,-8.6,.,.,.,.,.
CCc1noc(C)c1C(=O)N1CC(C)OC(C)C1 (centres undefined),.,.,.,.,.,/,/,/,/
CCN(CC)CCn1c2c(c(SCC(=O)Nc3ccc(F)c(F)c3)nc1=O)CCC2,.,.,.,-9.54,.,.,.,.,.
CCOC(=O)C(C)CC(C)C(=O)N1CCOCCOCCN(C(=O)C(C)CC(C)C(=O)OCC)CCOCC1 (centres undefined),.,.,.,.,.,/,/,/,/
O=C(NCc1ccccc1)c1c[nH]c2cc3c(cc2c1=O)OCCO3,.,.,.,-5.47,.,.,.,.,.
Nc1nc(-c2ccccc2)cs1,.,.,.,.,.,/,/,/,/
Cc1ccc(N(C(=O)Cn2nnc3ccccc32)C(C(=O)NCc2ccco2)c2ccc(C)o2)cc1 (centres undefined),.,.,/,/,/,/,/,/,/
COC(OC)c1ccnc(-c2ccc(OC(C)=O)cc2)n1,.,.,.,.,.,/,/,/,/
S=C(NCCc1ccccn1)Nc1cc(Cl)cc(Cl)c1,.,.,.,-4.5,.,81%,.,.,.
Cc1ncoc1C(=O)N1CCCC(C(=O)c2cccc(OC(C)C)c2)C1 (centres undefined),.,.,.,-6.1,.,.,.,.,.
N#Cc1ccccc1NS(=O)(=O)c1cc2c3c(c1)CCC(=O)N3CCC2,.,.,.,.,.,/,/,/,/
CC(=O)Nc1ccc(S(=O)(=O)NNC(=O)NC23CC4CC(CC(C4)C2)C3)cc1,.,.,.,.,.,/,/,/,/
O=C1CCCN1CCCNCC(O)c1ccccc1 (centres undefined),.,.,.,.,.,/,/,/,/
COc1cccc(/C=C(\C#N)c2nc3ccccc3[nH]2)c1OCC(=O)O,.,.,.,.,.,/,/,/,/
Cc1csc(CNC(=O)c2cc(COc3c(C)cccc3C)on2)n1,.,.,.,.,.,/,/,/,/
Cc1ccc(NC(=O)Nc2ccc(F)c(Cl)c2)cc1,.,.,.,-6.8,.,62%,.,.,.
